According to ChEMBL document CHEMBL1811780, “Could LogP be a principal determinant of biological activity in 18-crown-6 ethers? Synthesis of biologically active adamantane-substituted diaza-crowns” (Eur J Med Chem, 2011):
pIC50: −log10 of the molar value. Calls of active or inactive are those of the source. The rule behind the calls is not given here.

How the values were obtained:
[1] = tested on: MCF7; test: Antiproliferative activity against human MCF7 cells after 72 hrs by MTT assay; type: functional; conditions: MCF7, 72 h
Procedure, shortened: (§1)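 Adherent monolayers grown in DMEM with 10% FBS, 2 mM L-glutamine, penicillin and streptomycin at 37 °C, 5% CO2. Cells seeded on day 0, then given five 10-fold dilutions (10^-8 to 10^-4 mol/L), DMSO at most 0.25%, for 72 h. MTT read at 570 nm. GI50 from linear regression of percentage growth around 50%. Quadruplicate points; mean of three experiments.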

[2] = tested on: Bacillus subtilis; test: Antibacterial activity against Bacillus subtilis after 70 mins; type: functional, organism-based
[3] = tested on: NCI-H460; test: Antiproliferative activity against human H460 cells after 72 hrs by MTT assay; type: functional; conditions: NCI-H460, 72 h; procedure, shortened: as §1
[4] = tested on: SW-620; test: Antiproliferative activity against human SW620 cells after 72 hrs by MTT assay; type: functional; conditions: SW-620, 72 h; procedure, shortened: as §1
[5] = tested on: MIA PaCa-2; test: Antiproliferative activity against human MIAPaCa2 cells after 72 hrs by MTT assay; type: functional; conditions: MIA PaCa-2, 72 h; procedure, shortened: as §1
[6] = tested on: HeLa; test: Antiproliferative activity against human HeLa cells after 72 hrs by MTT assay; type: functional; procedure, shortened: as §1
[7] = tested on: Escherichia coli; test: Antibacterial activity against Escherichia coli assessed as growth inhibition at 10^-4 M after 105 mins; type: functional; conditions: 1.75 h, read-out: GI
Procedure, shortened: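 E. coli grown in LB at 37 °C with shaking to OD600 ≈0.1. Culture split into untreated control and four treated aliquots at 10^-4, 10^-5, 10^-6 and 10^-7 M. Grown 105 min (about three mass doublings) at 37 °C. Dilutions in phosphate buffer plated on LB, incubated overnight at 37 °C, CFU counted. % growth inhibition and GI50 derived as for tumour cells. Quadruplicate, at least two experiments.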

[8] = tested on: HCT-116; test: Antiproliferative activity against human HCT116 cells after 72 hrs by MTT assay; type: functional; conditions: HCT-116, 72 h; procedure, shortened: as §1
[9] = tested on: MOLT-4; test: Antiproliferative activity against human MOLT4 cells after 72 hrs by MTT assay; type: functional; conditions: MOLT-4, 72 h
Procedure, shortened: as §1, with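 “MOLT-4” for “Adherent monolayers”, “suspension in RPMI” for “DMEM”, “Treated with” for “Cells seeded on day 0, then given”, “by” for “from”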

[10] = tested on: SW-620; test: Induction of apoptosis in human SW620 cells assessed as necrotic cells at 10 uM after 48 hrs using annexin-V/conjugated 7-AAD double staining by flow cytometry (reference value: 0.14%); type: functional
[11] = tested on: SW-620; test: Cell cycle arrest in human SW620 cells assessed as G1 phase delay at 5 uM after 24 to 48 hrs using propidium iodide staining by flow cytometry; type: functional, cell-based
Procedure, shortened: (§2)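 2×10^5 SW 620 cells per well were treated 24 h after seeding, for 24 or 48 h. Attached and floating cells were pooled, fixed in 70% ethanol, then stained with 1 µg/ml PI plus RNase A. 20000 events were acquired by flow cytometry. Phase percentages came from DNA histograms; subG1 is given as a percentage of all counts.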

[12] = tested on: SW-620; test: Cell cycle arrest in human SW620 cells assessed as S phase reduction at 5 uM after 24 to 48 hrs using propidium iodide staining by flow cytometry; type: functional, cell-based; procedure, shortened: as §2
[13] = tested on: SW-620; test: Induction of apoptosis in human SW620 cells assessed as late apoptotic cells at 10 uM after 48 hrs using annexin-V/conjugated 7-AAD double staining by flow cytometry (reference value: 1.33%); type: functional
[14] = tested on: SW-620; test: Induction of apoptosis in human SW620 cells assessed as necrotic cells at 5 uM after 48 hrs using annexin-V/conjugated 7-AAD double staining by flow cytometry (reference value: 0.14%); type: functional
[15] = tested on: SW-620; test: Induction of apoptosis in human SW620 cells assessed as viable cells at 10 uM after 48 hrs using annexin-V/conjugated 7-AAD double staining by flow cytometry (reference value: 95.95%); type: functional; conditions: SW-620, 48 h, read-out: Activity
[16] = tested on: SW-620; test: Induction of apoptosis in human SW620 cells assessed as early apoptotic cells at 5 uM after 48 hrs using annexin-V/conjugated 7-AAD double staining by flow cytometry (reference value: 2.58%); type: functional
[17] = tested on: SW-620; test: Induction of apoptosis in human SW620 cells assessed as viable cells at 5 uM after 48 hrs using annexin-V/conjugated 7-AAD double staining by flow cytometry (reference value: 95.95%); type: functional; conditions: SW-620, 48 h, read-out: Activity
[18] = tested on: SW-620; test: Cell cycle arrest in human SW620 cells assessed as S phase reduction at 10 uM after 24 to 48 hrs using propidium iodide staining by flow cytometry; type: functional, cell-based; procedure, shortened: as §2
[19] = tested on: SW-620; test: Cell cycle arrest in human SW620 cells assessed as G1 phase delay at 10 uM after 24 to 48 hrs using propidium iodide staining by flow cytometry; type: functional, cell-based; procedure, shortened: as §2
[20] = tested on: SW-620; test: Induction of apoptosis in human SW620 cells assessed as late apoptotic cells at 5 uM after 48 hrs using annexin-V/conjugated 7-AAD double staining by flow cytometry (reference value: 1.33%); type: functional
[21] = tested on: SW-620; test: Induction of apoptosis in human SW620 cells assessed as early apoptotic cells at 10 uM after 48 hrs using annexin-V/conjugated 7-AAD double staining by flow cytometry (reference value: 2.58%); type: functional
[22] = tested on: SW-620; test: Cell cycle arrest in human SW620 cells assessed as accumulation in subG1 phase at 10 uM after 24 to 48 hrs using propidium iodide staining by flow cytometry; type: functional, cell-based; procedure, shortened: as §2

SMILES | GI50 [1] [µM] | pIC50 [2] | GI50 [3] [µM] | GI50 [4] [µM] | GI50 [5] [µM] | GI50 [6] [µM] | inhibition of growth at 100 µM [7] [%] | further results
c1ccc(CN2CCOCCOCCOCCOCCOCC2)cc1 | > 100 | 2.80 | > 100 | > 100 |  |  |  | 
C1COCCOCCN(CCC23CC4CC(CC(C4)C2)C3)CCOCCOCCO1 | 8 | 4.60 | 15 | 9 | 12 | 16 |  | 
O=C(CC12CC3CC(CC(C3)C1)C2)N1CCOCCOCCN(C(=O)CC23CC4CC(CC(C4)C2)C3)CCOCCOCC1 | 5 | 4.34 | 14 | 12 |  |  | < 15 | GI50 [8]: 6 µM; GI50 [9]: 6 µM
O=C(CCC12CC3CC(CC(C3)C1)C2)N1CCOCCOCCOCCOCCOCC1 | 17 | 2.80 | 72 | 13 | 30 | 28 | < 15 | 
c1ccc(CN2CCOCCOCCN(Cc3ccccc3)CCOCCOCC2)cc1 |  | 3.42 |  |  |  |  | < 15 | 
O=C(NCC(=O)N1CCOCCOCCN(C(=O)CNC(=O)OCc2ccccc2)CCOCCOCC1)OCc1ccccc1 |  | 2.80 |  |  |  |  |  | 
CC(C)(C)c1ccc2c(c1)OCCOCCOc1cc(C(C)(C)C)ccc1OCCOCCO2 |  | 5.70 |  |  |  |  | < 15 | 
C(CN1CCOCCOCCOCCOCCOCC1)CC12CC3CC(CC(C3)C1)C2 | 6 |  | 15 | 9 | 11 | 14 |  | 
C1COCCN(CCC23CC4CC(CC(C4)C2)C3)CCOCCOCCN(CCC23CC4CC(CC(C4)C2)C3)CCO1 | 4 | 3.60 | 4 | 2.6 | 1.7 | 2.3 | < 15 | Activity [10]: 0.87%; Activity [11]: Active; Activity [12]: Active; Activity [13]: 9.46%; Activity [14]: 0.17%; viability at 10 µM [15]: 76%; Activity [16]: 7.46%; viability at 5 µM [17]: 90%; Activity [18]: Active; Activity [19]: Active; Activity [20]: 2.34%; Activity [21]: 13.72%; Activity [22]: Active
CC(C)(C)c1cc2c(c(C(C)(C)C)c1)OCCOCCOc1c(cc(C(C)(C)C)cc1C(C)(C)C)OCCOCCO2 |  | 2.80 |  |  |  |  | < 15 | 
O=C(N1CCOCCOCCN(C(=O)C23CC4CC(CC(C4)C2)C3)CCOCCOCC1)C12CC3CC(CC(C3)C1)C2 | 9 | 4.12 | 12 | 21 |  |  | < 15 | 
C1COCC23CC4CC(C2)CC(COCCOCC25CC6CC(CC(CO1)(C6)O2)C5)(C4)O3 | 13 | 2.80 | 4 | 3 | 2 | 17 | < 15 | 
